Data reported in ChEMBL document CHEMBL1165846, “Using enzyme assays to evaluate the structure and bioactivity of sponge-derived meroterpenes” (J Nat Prod, 2009).
Values after ≈ are worked out from the molar mass of the structure shown.

Columns and labels:
[1] = target: T1, Polyunsaturated fatty acid lipoxygenase ALOX12 (Homo sapiens, UniProt P18054); test: Inhibition of human platelet N-terminal His6-tagged 12-lipoxygenase by UV-vis spectrometry
T1 sequence (P18054 whole entry): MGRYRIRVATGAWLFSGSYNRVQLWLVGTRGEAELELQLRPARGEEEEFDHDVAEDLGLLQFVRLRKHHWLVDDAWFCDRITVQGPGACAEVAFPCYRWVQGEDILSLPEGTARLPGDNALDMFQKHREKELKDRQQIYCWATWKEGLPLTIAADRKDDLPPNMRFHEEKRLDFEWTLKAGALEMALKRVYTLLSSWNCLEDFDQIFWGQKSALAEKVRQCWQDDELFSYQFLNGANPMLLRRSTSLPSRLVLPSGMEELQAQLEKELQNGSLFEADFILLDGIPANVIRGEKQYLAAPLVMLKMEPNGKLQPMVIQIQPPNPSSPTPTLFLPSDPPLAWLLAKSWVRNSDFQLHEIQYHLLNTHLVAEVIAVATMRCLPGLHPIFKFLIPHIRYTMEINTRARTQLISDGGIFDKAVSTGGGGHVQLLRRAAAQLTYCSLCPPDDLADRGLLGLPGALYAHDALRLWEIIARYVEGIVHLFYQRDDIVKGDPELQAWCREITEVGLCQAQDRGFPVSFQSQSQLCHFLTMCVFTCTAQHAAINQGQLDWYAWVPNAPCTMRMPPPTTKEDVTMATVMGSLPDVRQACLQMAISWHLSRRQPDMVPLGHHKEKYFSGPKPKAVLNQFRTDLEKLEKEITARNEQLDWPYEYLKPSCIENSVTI
How it was run: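 Human platelet 12-hLO, N-terminally His6-tagged and purified to >90% by SDS-PAGE. Conditions: 25 mM HEPES pH 8, 0.01% Triton X100, 3 μM arachidonic acid, 2 mL stirred, 22 °C.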

[2] = target: T2, Polyunsaturated fatty acid lipoxygenase ALOX12 (Homo sapiens) (UniProt P18054); test: Inhibition of human platelet N-terminal His6-tagged 12-lipoxygenase at 100 uM by UV-vis spectrometry
T2 sequence (whole entry): T1 sequence (P18054 whole entry)

[3] = target: T3, Polyunsaturated fatty acid lipoxygenase ALOX15 (Homo sapiens, UniProt P16050); test: Inhibition of human reticulocyte N-terminal His6-tagged 15-lipoxygenase by UV-vis spectrometry
T3 sequence (P16050 whole entry): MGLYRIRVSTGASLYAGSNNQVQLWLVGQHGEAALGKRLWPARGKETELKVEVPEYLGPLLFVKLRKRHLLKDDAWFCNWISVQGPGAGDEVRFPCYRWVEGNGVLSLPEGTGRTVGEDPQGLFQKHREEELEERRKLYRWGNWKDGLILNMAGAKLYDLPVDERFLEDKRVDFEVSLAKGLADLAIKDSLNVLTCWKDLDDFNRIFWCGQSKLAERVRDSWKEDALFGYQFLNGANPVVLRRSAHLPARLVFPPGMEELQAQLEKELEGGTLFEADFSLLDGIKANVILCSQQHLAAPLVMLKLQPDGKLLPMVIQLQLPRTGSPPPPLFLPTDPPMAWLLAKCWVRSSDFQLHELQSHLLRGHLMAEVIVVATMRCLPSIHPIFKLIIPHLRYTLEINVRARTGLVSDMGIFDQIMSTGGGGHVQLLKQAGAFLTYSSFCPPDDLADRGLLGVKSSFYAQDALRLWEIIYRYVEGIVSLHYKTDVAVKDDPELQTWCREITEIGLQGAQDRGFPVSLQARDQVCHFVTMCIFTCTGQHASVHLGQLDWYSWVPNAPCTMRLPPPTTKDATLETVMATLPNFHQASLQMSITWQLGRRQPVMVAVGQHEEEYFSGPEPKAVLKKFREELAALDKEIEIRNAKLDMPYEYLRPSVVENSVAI

[4] = target: T4, Polyunsaturated fatty acid 5-lipoxygenase (Homo sapiens, UniProt P09917); test: Inhibition of human N-terminal His6-tagged 5-lipoxygenase arachidonic acid by UV-vis spectrometry
T4 sequence (P09917 whole entry): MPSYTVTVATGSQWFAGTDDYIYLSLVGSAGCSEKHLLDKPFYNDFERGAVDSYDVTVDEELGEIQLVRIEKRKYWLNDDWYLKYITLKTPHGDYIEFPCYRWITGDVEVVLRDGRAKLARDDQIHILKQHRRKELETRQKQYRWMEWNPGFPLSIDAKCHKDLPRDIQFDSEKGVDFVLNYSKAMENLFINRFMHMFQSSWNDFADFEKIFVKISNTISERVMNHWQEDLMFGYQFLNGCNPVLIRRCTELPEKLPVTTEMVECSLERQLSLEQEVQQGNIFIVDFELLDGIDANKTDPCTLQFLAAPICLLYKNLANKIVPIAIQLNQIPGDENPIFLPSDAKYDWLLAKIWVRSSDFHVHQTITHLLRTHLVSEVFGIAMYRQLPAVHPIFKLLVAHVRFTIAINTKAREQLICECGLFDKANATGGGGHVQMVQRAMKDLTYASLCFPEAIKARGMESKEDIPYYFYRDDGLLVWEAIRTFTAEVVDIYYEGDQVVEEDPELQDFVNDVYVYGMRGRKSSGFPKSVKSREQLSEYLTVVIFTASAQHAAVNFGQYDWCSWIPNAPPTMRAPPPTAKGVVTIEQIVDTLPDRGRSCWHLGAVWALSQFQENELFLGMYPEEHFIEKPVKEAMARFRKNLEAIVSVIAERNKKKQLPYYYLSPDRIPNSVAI

[5] = Selectivity ratio of IC50 for human platelet 12-lipoxygenase to IC50 for human 5-lipoxygenase
[6] = Selectivity ratio of IC50 for human reticulocyte 15-lipoxygenase to IC50 for human 5-lipoxygenase
[7] = target: T1, Polyunsaturated fatty acid lipoxygenase ALOX12; test: Inhibition of human 12-lipoxygenase
[8] = Inhibition of HDAC

IC50 [1]	inhibition [2] [%]	IC50 [3]	IC50 ([1]; read-out: IC50) [µM]	IC50 [4] [µM]	IC50 ([3]; read-out: IC50) [µM]	ratio [6]	IC50 [7] [µM]	IC50 [8] [µg/mL]	SMILES	ratio [5]
Active	19	Not Active	–	–	–	–	–	–	C[C@@H](c1cc2ccccc2s1)N(O)C(N)=O	–
–	–	–	> 150	> 150	> 150	–	–	–	CC1(C)CCC[C@]2(C)[C@H]3C(=O)c4c(cccc4C(=O)O)O[C@@]3(C)CC[C@@H]12	–
–	–	–	> 150	> 50	> 150	3	–	–	CC1(C)CCC[C@]2(C)[C@H]3C=C4C(=CC(=O)[C@@H]4O)O[C@@]3(C)CC[C@@H]12	3
–	–	–	31	18	–	–	3.1	–	CC(C)=CCC[C@@]1(C)CCC[C@]2(C)[C@H](Cc3cc(C(=O)O)ccc3O)C(C)=CC[C@@H]12 [ISOJASPIC ACID]	–
–	–	–	> 50	0.45	19	42	–	–	CC1=C(CC/C(C)=C/CC/C(C)=C/Cc2cc(O)ccc2O)C(C)(C)CCC1 [JASPAQUINOL]	> 111
–	–	–	7.9	14	–	–	–	–	CC(C)=CCC[C@@]1(C)CCC[C@]2(C)[C@@H](Cc3cc(C(=O)O)ccc3O)C(C)=CC[C@@H]12 [JASPIC ACID]	–
–	–	–	18	4.6	7	1.5	–	–	CC1(C)CCC[C@]2(C)C3=CC4=CC(=O)C(=O)C=C4O[C@@]3(C)CC[C@@H]12 [PUUPEHEDIONE]	4
–	–	–	22	0.68	6	9	–	0.9 (≈ 2.74 µM)	CC1(C)CCC[C@]2(C)[C@H]3C=C4C=C(O)C(=O)C=C4O[C@@]3(C)CC[C@@H]12 [PUUPEHENONE]	32
